Test results from ChEMBL document CHEMBL1137356, “Tricyclic imidazoline derivatives as potent and selective adenosine A1 receptor antagonists” (J Med Chem, 2006).
In brackets after ≈: the same amount, converted by molar mass.

How the values were obtained:
[1] = biological target: Adenosine receptors; A1 & A2b (Homo sapiens) (UniProt P30542+P29275); experiment: Selectivity for human adenosine A1 receptor over adenosine A2B receptor; type: protein assay
[2] = biological target: Adenosine receptors; A1 & A2a (Homo sapiens) (UniProt P30542+P29274); experiment: Selectivity for human adenosine A1 receptor over adenosine A2A receptor; type: protein assay
[3] = biological target: Adenosine receptor A2a (Homo sapiens, UniProt P29274); experiment: Displacement of [125I]ZM-241385 from human adenosine A2A receptor
[4] = biological target: T1, Adenosine receptor A3 (Homo sapiens, UniProt P0DMS8); experiment: Displacement of [125I]ABA from human adenosine A3 receptor
T1 sequence (P0DMS8 whole entry): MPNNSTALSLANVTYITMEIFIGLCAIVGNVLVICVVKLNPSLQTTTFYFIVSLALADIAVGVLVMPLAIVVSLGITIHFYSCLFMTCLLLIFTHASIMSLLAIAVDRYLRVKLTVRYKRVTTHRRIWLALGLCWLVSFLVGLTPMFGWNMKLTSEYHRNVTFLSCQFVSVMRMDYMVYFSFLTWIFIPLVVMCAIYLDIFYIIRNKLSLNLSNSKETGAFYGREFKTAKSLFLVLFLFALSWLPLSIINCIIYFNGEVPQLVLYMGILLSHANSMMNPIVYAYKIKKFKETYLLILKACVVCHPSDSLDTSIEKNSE

[5] = biological target: T2, Adenosine receptor A1 (Homo sapiens, UniProt P30542); experiment: Displacement of [125I]ABA from human adenosine A1 receptor
T2 sequence (P30542 whole entry): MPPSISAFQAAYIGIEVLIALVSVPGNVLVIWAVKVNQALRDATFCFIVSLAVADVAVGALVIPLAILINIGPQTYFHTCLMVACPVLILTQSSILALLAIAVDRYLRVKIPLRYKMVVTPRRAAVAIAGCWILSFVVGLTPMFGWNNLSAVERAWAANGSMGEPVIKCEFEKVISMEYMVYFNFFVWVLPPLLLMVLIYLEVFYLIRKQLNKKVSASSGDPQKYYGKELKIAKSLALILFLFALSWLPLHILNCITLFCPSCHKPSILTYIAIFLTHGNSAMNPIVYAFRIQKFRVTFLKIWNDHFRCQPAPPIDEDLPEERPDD

[6] = biological target: T3, Adenosine receptor A2b (Homo sapiens, UniProt P29275); experiment: Displacement of [125I]3-(4-aminobenzyl)-8-phenyloxyacetate-1-propyl-xanthine from human adenosine A2B receptor
T3 sequence (P29275 whole entry): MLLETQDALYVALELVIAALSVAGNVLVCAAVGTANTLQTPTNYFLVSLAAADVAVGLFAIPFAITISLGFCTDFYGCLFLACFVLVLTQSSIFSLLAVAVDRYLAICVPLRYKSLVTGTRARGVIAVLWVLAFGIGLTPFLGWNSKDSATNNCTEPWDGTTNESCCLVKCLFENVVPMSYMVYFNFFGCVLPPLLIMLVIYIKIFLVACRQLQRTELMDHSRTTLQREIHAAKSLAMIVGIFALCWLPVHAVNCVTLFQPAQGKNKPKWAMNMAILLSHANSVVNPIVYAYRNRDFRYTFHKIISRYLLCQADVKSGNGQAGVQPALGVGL

[7] = biological target: T4, Adenosine receptor A1 (Rattus norvegicus, UniProt P25099); experiment: Displacement of [3H]DPCPX from adenosine A1 receptor in rat cerebral cortex; type: tissue-based
T4 sequence (P25099 whole entry): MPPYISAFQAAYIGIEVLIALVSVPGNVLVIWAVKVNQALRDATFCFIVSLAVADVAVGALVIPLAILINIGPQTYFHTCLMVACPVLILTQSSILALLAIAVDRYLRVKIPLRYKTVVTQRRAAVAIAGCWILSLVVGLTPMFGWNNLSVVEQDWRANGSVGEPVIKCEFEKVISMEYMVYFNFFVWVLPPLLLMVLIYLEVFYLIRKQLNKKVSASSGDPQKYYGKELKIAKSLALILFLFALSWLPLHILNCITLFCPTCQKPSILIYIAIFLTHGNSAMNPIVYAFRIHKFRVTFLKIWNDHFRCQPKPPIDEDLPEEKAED
Summary of the method: (§1)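 Rat brain membranes (cerebral cortex for A1, striatum for A2A) homogenized in 10 mM EDTA/10 mM Na-HEPES pH 7.4 with protease inhibitors, washed, stored at -80 °C. 40-70 µg protein incubated in triplicate with radioligand plus seven competitor concentrations in HEPES/EDTA buffer with 2 units/mL adenosine deaminase, 2.5 h, 21 °C. A1: [3H]DPCPX 2 nM, nonspecific with 10 µM NECA; A2A: [3H]ZM241385 0.5-1.2 nM, nonspecific with 10 µM XAC. GF/C filtration; single-site fit, Cheng-Prusoff Ki.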

[8] = biological target: Adenosine receptor A2a (Rattus norvegicus) (UniProt P30543); experiment: Displacement of [3H]ZM-241385 from adenosine A2A receptor in rat striatal membrane at 10 uM relative to control; type: cell membranes; conditions: Striatum
[9] = tested on: Rattus norvegicus; experiment: (§2) AUC(last) in rat at 1 mg/kg, po; type: ADME, organism-based, Plasma; design: time 0 - last, dose 1 mg/kg, route oral; conditions: in vivo
Summary of the method: (§3)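 Rats given 1 mg/kg orally and intravenously to obtain pharmacokinetic parameters.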

[10] = Half life in rat 1 mg/kg, po; type: ADME, organism-based; design: dose 1 mg/kg, route oral; conditions: in vivo; summary of the method: as §3
[11] = Oral bioavailability in rat at 1 mg/kg, iv and po; type: ADME, organism-based; conditions: in vivo; summary of the method: as §3
[12] = tested on: Rattus norvegicus; experiment: Volume of distribution in rat at 1 mg/kg, po; type: ADME, organism-based; design: dose 1 mg/kg, route oral; conditions: in vivo; summary of the method: as §3
[13] = tested on: Rattus norvegicus; experiment: Sodium excretion level in po dosed rat diuresis model; type: ADME, organism-based
Summary of the method: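 Rats held in metabolic cages and dosed by gavage as 0.5% cmc suspension at several doses; urine collected for 4 h and sodium excretion (UNaV) measured.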

[14] = as §2; type: ADME, organism-based, Plasma; design: time 0 - last, dose 1 mg/kg, route oral; conditions: plasma; summary of the method: as §3
[15] = Clearance in rat at 1 mg/kg, po; type: ADME, organism-based; design: dose 1 mg/kg, route oral; conditions: in vivo; summary of the method: as §3
[16] = biological target: T4, Adenosine receptor A1; experiment: Intrinsic activity at adenosine A1 receptor assessed as blockade of CPA in isolated spontaneously beating rat atria; type: functional; conditions: read-out: pA2 (converted)
[17] = biological target: Adenosine receptor A2a (Rattus norvegicus, UniProt P30543); experiment: Displacement of [3H]ZM-241385 from adenosine A2A receptor in rat striatal membrane; type: cell membranes, Striatum; summary of the method: as §1
[18] = Aqueous solubility of the compound; type: physicochemical

Adenosine receptor A2a (Rattus norvegicus), sequence (P30543 whole entry): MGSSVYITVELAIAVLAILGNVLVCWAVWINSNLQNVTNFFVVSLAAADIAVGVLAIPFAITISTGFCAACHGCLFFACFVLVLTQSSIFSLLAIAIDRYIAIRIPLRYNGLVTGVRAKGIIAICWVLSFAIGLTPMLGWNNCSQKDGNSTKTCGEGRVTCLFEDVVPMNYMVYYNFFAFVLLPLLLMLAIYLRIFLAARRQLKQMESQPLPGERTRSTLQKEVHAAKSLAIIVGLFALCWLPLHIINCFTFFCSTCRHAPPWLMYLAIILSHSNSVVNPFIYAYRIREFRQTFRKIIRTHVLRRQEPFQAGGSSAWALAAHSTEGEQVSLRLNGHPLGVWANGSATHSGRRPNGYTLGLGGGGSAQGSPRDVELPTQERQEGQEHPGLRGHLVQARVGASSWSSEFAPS
Adenosine receptor A2a (Homo sapiens, UniProt P29274), sequence (P29274 whole entry): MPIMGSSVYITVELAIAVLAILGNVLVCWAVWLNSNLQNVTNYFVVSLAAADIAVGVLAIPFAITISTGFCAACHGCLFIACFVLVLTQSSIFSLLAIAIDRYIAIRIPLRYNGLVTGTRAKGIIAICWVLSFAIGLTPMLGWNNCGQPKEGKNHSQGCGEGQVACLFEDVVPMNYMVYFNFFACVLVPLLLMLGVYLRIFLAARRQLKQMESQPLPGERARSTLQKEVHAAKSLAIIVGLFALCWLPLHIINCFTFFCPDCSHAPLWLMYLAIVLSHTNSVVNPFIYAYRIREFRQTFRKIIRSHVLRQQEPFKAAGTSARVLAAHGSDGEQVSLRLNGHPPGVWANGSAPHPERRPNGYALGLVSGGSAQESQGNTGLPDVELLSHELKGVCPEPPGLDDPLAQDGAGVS
Adenosine receptor A2a (Rattus norvegicus, UniProt P30543), sequence (P30543 whole entry): as the sequence (P30543 whole entry) above
Adenosine receptors; A1 & A2a (Homo sapiens), sequence (P29274 whole entry, looked up, one chain of several): as the sequence (P29274 whole entry) above

CCCN1C(=O)N2C[C@@H](C(C)C)N=C2c2[nH]c(C34CCC(O)(CC3)CC4)nc21 [listing 1 of 2 here]
Ratio Ki [1]: 57 | Ratio Ki [2]: 46

CCCN1C(=O)N2C[C@@H](C(C)C)N=C2c2[nH]c(C34CCC(CCC(=O)O)(CC3)CC4)nc21 [listing 1 of 2 here]
Ki [3]: 18 µM | Ki [4]: > 10 µM | Ki [5]: 45 nM | Ki [6]: 3100 nM

CCCN1C(=O)N2C[C@H](CC)N=C2c2[nH]c(C34CCC(C(=O)O)(CC3)CC4)nc21
Ki [7]: > 250 nM | Activity [8]: 80%

CCCN1C(=O)N2C[C@@H](C(C)C)N=C2c2[nH]c(C34CCC(CCC(=O)O)(CC3)CC4)nc21.Cl
AUC [9]: 2600 ng·h/mL | half-life [10]: 186 min | bioavailability [11]: 77% | Vdss [12]: 0.9 L/kg | ED50 [13]: 0.01 mg/kg

CCCN1C(=O)N2CC[C@@H](C)N=C2c2[nH]c(C34CCC(O)(CC3)CC4)nc21
Ki [7]: > 250 nM

CCCn1c(=O)c2nc(C34CCC(CCC(=O)O)(CC3)CC4)[nH]c2n(CCC)c1=O.Cl
AUC(0-t) [14]: 10000 ng·h/mL | half-life [10]: 186 min | bioavailability [11]: 99% | Vdss [12]: 0.3 L/kg | CL/F [15]: 1.6 mL/min/kg | ED50 [13]: 0.01 mg/kg

CCCN1C(=O)N2C[C@@H](C(C)C)N=C2c2[nH]c(C34CCC(O)(CC3)CC4)nc21 [listing 2 of 2 here]
Ki [3]: 1.6 µM | Ki [7]: 4 nM | Kb [16]: 0.126 nM | Ki [4]: > 10 µM | Ki [17]: 1100 nM | Ki [5]: 35 nM | Ki [6]: 2000 nM

CCCN1C(=O)N2C[C@H](C(C)CC)N=C2c2[nH]c(C34CCC(O)(CC3)CC4)nc21 (stereo partly specified)
Ki [7]: 14 nM | Activity [8]: 91%

CCCN1C(=O)N2CC[C@@H](CC)N=C2c2[nH]c(C34CCC(O)(CC3)CC4)nc21
Ki [7]: > 250 nM

CCCN1C(=O)N2C[C@@H](C(C)C)N=C2c2[nH]c(C34CCC(CCC(=O)O)(CC3)CC4)nc21 [listing 2 of 2 here]
Ratio Ki [1]: 69 | Ratio Ki [2]: 400 | Activity [8]: 74%

CCCn1c(=O)c2nc(C34CCC(O)(CC3)CC4)[nH]c2n(CCC)c1=O
Ratio Ki [1]: 215 | Ratio Ki [2]: 275

CCCN1C(=O)N2C[C@@H](CC)N=C2c2[nH]c(C34CCC(O)(CC3)CC4)nc21 [listing 1 of 2 here]
Ki [3]: 4.4 µM | Ki [7]: 6 nM | Kb [16]: 1.32 nM | Ki [4]: > 10 µM | Ki [17]: 2700 nM | Ki [5]: 22 nM | Ki [6]: 580 nM

CCC[C@@H]1CN2C(=O)N(CCC)c3[nH]c(C45CCC(O)(CC4)CC5)nc3C2=N1
Activity [8]: 90%

CCCN1C(=O)N2C[C@@H](CC)N=C2c2[nH]c(C34CCC(O)(CC3)CC4)nc21.Cl
AUC(0-t) [14]: 800 ng·h/mL | half-life [10]: 228 min | bioavailability [11]: 84% | Vdss [12]: 4.1 L/kg | solubility [18]: 100 mg/mL | CL/F [15]: 18 mL/min/kg | ED50 [13]: 0.01 mg/kg

CCCN1C(=O)N2C(=NC[C@H]2C)c2[nH]c(C34CCC(O)(CC3)CC4)nc21
Ki [7]: 51 nM

CCCN1C(=O)N2C[C@@H](C(C)C)N=C2c2[nH]c(C34CCC(O)(CC3)CC4)nc21.Cl
AUC(0-t) [14]: 810 ng·h/mL | half-life [10]: 174 min | bioavailability [11]: 54% | Vdss [12]: 1.7 L/kg | CL/F [15]: 21 mL/min/kg | ED50 [13]: 0.01 mg/kg

CCCN1C(=O)N2C[C@@H](C)N=C2c2[nH]c(C34CCC(O)(CC3)CC4)nc21
Ki [5]: 60 nM | Ratio Ki [1]: 37 | Ki [6]: 2200 nM | Activity [8]: 32%

CCCN1C(=O)N2CCN=C2c2[nH]c(C34CCC(O)(CC3)CC4)nc21
Ki [7]: > 100 nM | Activity [8]: 77%

CCCN1C(=O)N2C[C@@H](Cc3ccccc3)N=C2c2[nH]c(C34CCC(O)(CC3)CC4)nc21
Activity [8]: 84%

CCCN1C(=O)N2C[C@@H](CC)N=C2c2[nH]c(C34CCC(CCC(=O)O)(CC3)CC4)nc21
Ki [3]: > 10 µM | Ki [4]: > 10 µM | Ki [5]: 35 nM | Ratio Ki [1]: 54 | Ki [6]: 1900 nM | Ratio Ki [2]: > 280 | Activity [8]: 83%

CCCN1C(=O)N2C[C@@H](c3ccccc3)N=C2c2[nH]c(C34CCC(O)(CC3)CC4)nc21
Activity [8]: 79%

CCCN1C(=O)N2C[C@H](CC)N=C2c2[nH]c(C34CCC(O)(CC3)CC4)nc21
Ki [7]: > 100 nM | Activity [8]: 70%

CCCN1C(=O)N2C(=NC[C@@H]2C)c2[nH]c(C34CCC(O)(CC3)CC4)nc21
Ki [7]: 69 nM

CCCn1c(=O)c2[nH]c(C34CCC(O)(CC3)CC4)nc2n(CCC)c1=O
Ki [3]: 0.55 µM | Ki [7]: 0.6 nM | Ki [4]: > 1 µM | Ki [5]: 2 nM | Ki [6]: 430 nM | solubility [18]: 0.1 mg/mL (≈ 277 µM)

CCCN1C(=O)N2C[C@@H](CC)N=C2c2[nH]c(C34CCC(C(=O)O)(CC3)CC4)nc21
Activity [8]: 48%

CCCN1C(=O)N2C[C@@H](CC)N=C2c2[nH]c(C34CCC(O)(CC3)CC4)nc21 [listing 2 of 2 here]
Ratio Ki [1]: 26 | Ratio Ki [2]: 200

CCCn1c(=O)c2[nH]c(C34CCC(CCC(=O)O)(CC3)CC4)nc2n(CCC)c1=O [TONAPOFYLLINE]
Ki [3]: 6.4 µM | Ki [7]: 1 nM | Kb [16]: 0.158 nM | Ki [4]: > 10 µM | Ki [6]: 90 nM

CCCN1C(=O)N2C[C@@H](CC(C)C)N=C2c2[nH]c(C34CCC(O)(CC3)CC4)nc21
Ki [7]: 170 nM | Activity [8]: 97%
